Measured values gathered from unrelated publications.
Each line is one published result; the experiments were not run side by side.
Target: Cyclin-dependent kinase 7 (CDK7, Homo sapiens, UniProt P50613)

Structure (SMILES)	effect on	technique	tested at	remaining binding [%]
O=C(NS(=O)(=O)c1ccc(NCC2CCOCC2)c([N+](=O)[O-])c1)c1ccc(N2CCN(Cc3ccc(C(F)(F)F)cc3-c3ccc(Cl)cc3)CC2)cc1Oc1cnc2[nH]ccc2c1	cell-free assay	competition with immobilised ligand	1 µM	96
O=C(c1ccc(Nc2ncc(Cl)c(-c3cc4ccccc4s3)n2)cc1)N1CCC(N2CCCC2)CC1	binding	competition with immobilised ligand	1 µM	1.5
FC(F)(F)Oc1cccc(-c2cnc3ccc(-c4ccncc4)nn23)c1	cell-free assay	competition with immobilised ligand	5 µM	0.85
COc1cnc(Nc2cccc(S(N)(=O)=O)c2)nc1N1CCN(c2ccccc2)C(=O)C1	binding	competition with immobilised ligand	1 µM	73
COc1ccc2c(c1)O[C@H](c1ccc(OC)c(OC)c1)C[C@@H]2NC(=O)C1(c2ccc3c(c2)OC(F)(F)O3)CC1	cell-free assay	competition with immobilised ligand	1 µM	85
COC(=O)Nc1nc2ccc(C(=O)c3ccccc3)cc2[nH]1	cell-free assay	competition with immobilised ligand	10 µM	11
C[C@@H](c1ccc(-n2cnc3c(N)ncnc32)cc1)N1CCc2nn(C)c(Cc3ccccc3)c2C1=O	binding	competition with immobilised ligand	0.1 µM	45
O=C(c1ccc(Nc2nccc(-c3cc4ccccc4s3)n2)cc1)N1CCC(N2CCCC2)CC1	binding	competition with immobilised ligand	1 µM	12
CCC(=O)N[C@@H]1CC[C@H](C(=O)N(C)c2ccc(-c3nc4ccccc4o3)cc2)C1	cell-free assay	competition with immobilised ligand	1 µM	85
CN(C)c1nccc(-c2cnn3ncccc23)n1	binding	–	1 µM	82
Nc1ncc2c(n1)-c1c([nH]c3ccc(C#CC4CC4)cc13)CCCC2	binding	competition with immobilised ligand	1 µM	92
N[C@@H]1CCN(c2nccc(-c3cnn4ncccc34)n2)C1	binding	–	1 µM	21
C[C@@H]1CN(c2ccc3ncc(-c4ccc5[nH]nc(C6CC6)c5c4)n3n2)C[C@H](C)O1	binding	competition with immobilised ligand	50 nM	88
Cc1cnc(Nc2ccc(C(=O)N3CCC(N4CCCC4)CC3)cc2)nc1-c1cc2ccccc2s1	binding	competition with immobilised ligand	1 µM	2.4
C[C@H]1CCN(c2nccc(-c3cnn4ncccc34)n2)C1	binding	–	1 µM	27
c1cncc(-c2cccc(Nc3nccc(NC4CCCCC4)n3)c2)c1	binding	competition with immobilised ligand	10 µM	46
COc1cccc(CNC(=O)c2nc3scc(COCc4ccc(C(=O)O)cc4)c3c(=O)[nH]2)c1	cell-free assay	competition with immobilised ligand	1 µM	80.5
COc1ccnn2ncc(-c3ccnc(N(C)C)n3)c12	binding	–	1 µM	85
CS(=O)(=O)NCC[C@H](NC(=O)c1cncc2c1cnn2-c1ccc(F)cc1)c1ccnc(S(C)(=O)=O)c1	cell-free assay	competition with immobilised ligand	1 µM	100
CN(C)c1ncc(F)c(-c2cnn3ncccc23)n1	binding	–	1 µM	78
CCC(=N\O)/C(C)=C/c1ccc(F)cc1	cell-free assay	competition with immobilised ligand	1 µM	60
O=C(Nc1c[nH]nc1C(=O)NC1CCNCC1)c1cc(F)cc(F)c1	binding	competition with immobilised ligand	1 µM	5.6
CN(C)c1nccc(-c2cnc3ncccn23)n1	binding	–	1 µM	29
O=C(Nc1cccnn1)N1CC(C/C=C/c2cncc(Oc3ccc(C(F)(F)F)cn3)n2)C1	cell-free assay	competition with immobilised ligand	1 µM	81
